In brackets after ≈: the same amount, converted by molar mass. Activity calls are given as the source filed them. No cut-off for these calls is given here.
Assays:
Bacillus subtilis [1] = test: Antibacterial activity against Bacillus subtilis NCIM 2546 at > 100 […] after 24 hrs by disc diffusion method; assay type: functional, organism-based
[2] = Cytotoxicity against […] at 10 uM; assay type: cell-based
Proteus vulgaris = test: Antibacterial activity against Proteus vulgaris NCIM 2813 after 24 hrs by disc diffusion method; assay type: functional; conditions: for MIC: Proteus vulgaris, NCIM 2813, 24 h
Procedure, shortened: (§1)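 Paper disc diffusion (6.25 mm Whatman no.1 discs, dry-heat sterilized at 140 °C for 1 h) loaded with compounds at different concentrations in DMSO. Discs were placed in triplicate on nutrient agar seeded with fresh bacterial culture and incubated at 37 °C for 24 h, with solvent and growth controls. Zones of inhibition (mm) and MIC, the concentration completely inhibiting growth, were recorded.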

Aspergillus niger [3] = test: Antibacterial activity against Aspergillus niger NCIM 545 after 72 hrs by disc diffusion method; assay type: functional
Procedure, shortened: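 Agar disc diffusion against fungi. Fungi were maintained on potato dextrose agar at (25 ± 2) °C for five days before use. Compounds were dissolved in DMSO (10 mg/mL initial solutions) and loaded on discs placed on freshly seeded plates alongside a solvent control disc. Plates were held at 4 °C for 24 h for diffusion, then incubated at 37 ± 5 °C for 72 h. Zones of inhibition (mm) and MICs were recorded.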

Klebsiella pneumoniae = test: Antibacterial activity against Klebsiella pneumoniae NCIM 5082 at > 100 […] after 24 hrs by disc diffusion method; assay type: functional, organism-based
Penicillium chrysogenum = test: Antibacterial activity against Penicillium chrysogenum NCIM 707 at > 100 […] after 72 hrs by disc diffusion method; assay type: functional, organism-based
THP-1 [4] = test: Antiinflammatory activity in human THP1 cells assessed as inhibition of LPS-induced IL-6 secretion at 10 uM treated 30 mins before LPS challenge measured after 24 hrs by ELISA relative to control; assay type: functional
Procedure, shortened: (§2)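 THP-1 cells were grown in RPMI 1640 with 10% FBS and penicillin/streptomycin, then differentiated with PMA. Compound or vehicle (0.5% DMSO) was added for 30 min at 37 °C, followed by LPS (E. coli 0127:B8, final 1 µg/mL). After 24 h at 37 °C in 5% CO2, TNF-α and IL-6 in the supernatants were quantified by ELISA. Values are the mean of n = 2.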

THP-1 [5] = test: Antiinflammatory activity in human THP1 cells assessed as inhibition of LPS-induced TNFalpha secretion at 10 uM treated 30 mins before LPS challenge measured after 24 hrs by ELISA relative to control; assay type: functional; procedure, shortened: as §2
Aspergillus fumigatus = test: Antibacterial activity against Aspergillus fumigatus NCIM 902 at > 100 […] after 72 hrs by disc diffusion method; assay type: functional, organism-based
Escherichia coli [6] = test: Antibacterial activity against Escherichia coli NCIM 2065 at > 100 […] after 24 hrs by disc diffusion method; assay type: functional, organism-based
Staphylococcus aureus = test: Antibacterial activity against Staphylococcus aureus NCIM 2120 at > 100 […] after 24 hrs by disc diffusion method; assay type: functional, organism-based
Candida albicans = test: Antibacterial activity against Candida albicans NCIM 3100 at > 100 […] after 72 hrs by disc diffusion method; assay type: functional, organism-based
Trichoderma viride = test: Antibacterial activity against Trichoderma viride TT at > 100 […] after 72 hrs by disc diffusion method; assay type: functional, organism-based
Aspergillus niger [7] = test: Antibacterial activity against Aspergillus niger NCIM 545 at > 100 […] after 72 hrs by disc diffusion method; assay type: functional, organism-based
Escherichia coli [8] = test: Antibacterial activity against Escherichia coli NCIM 2065 after 24 hrs by disc diffusion method; assay type: functional; procedure, shortened: as §1
Bacillus subtilis [9] = test: Antibacterial activity against Bacillus subtilis NCIM 2546 after 24 hrs by disc diffusion method; assay type: functional; procedure, shortened: as §1

Compound | MIC (Bacillus subtilis [1]) | Activity [2] | inhibition zone (IZ) (Proteus vulgaris) [mm] | MIC (Proteus vulgaris) [mg/L] | inhibition zone (IZ) (Aspergillus niger [3]) [mm] | MIC (Aspergillus niger [3]; Aspergillus niger, NCIM 545, 72 h) [mg/L] | MIC (Klebsiella pneumoniae) | MIC (Penicillium chrysogenum) | inhibition at 10 µM (THP-1 [4]) [%] | inhibition at 10 µM (THP-1 [5]) [%] | MIC (Aspergillus fumigatus) | MIC (Escherichia coli [6]) | MIC (Staphylococcus aureus) | MIC (Candida albicans) | MIC (Trichoderma viride) | MIC (Aspergillus niger [7]) | inhibition zone (IZ) (Escherichia coli [8]) [mm] | MIC (Escherichia coli [8]; Escherichia coli, NCIM 2065, 24 h) [mg/L] | inhibition zone (IZ) (Bacillus subtilis [9]) [mm]
COc1ccc(/C(Cl)=C/C=C/C(=O)c2c(O)cc(OC)cc2OC)cc1 | inactive | Non-toxic | 17 | 50 (≈ 133 µM) | 16 | 50 (≈ 133 µM) | inactive | inactive | 78 | 18 | inactive | inactive | inactive | inactive | inactive | – | – | – | –
COc1cc(O)c(C(=O)/C=C/C=C(\Cl)c2cccc(Cl)c2)c(OC)c1 | – | Non-toxic | 18 | 25 (≈ 65.9 µM) | – | – | inactive | inactive | 31 | 0 | inactive | – | inactive | inactive | inactive | inactive | 16 | 50 (≈ 132 µM) | 12

Source: ChEMBL document CHEMBL1165858, “Synthesis and biological evaluation of beta-chloro vinyl chalcones as inhibitors of TNF-alpha and IL-6 with antimicrobial activity” (Eur J Med Chem, 2010)
